The list is not random: actives were taken first. Their share in the collection is about 3.5%.
MrgX1 antagonist = antagonists of human MrgX1 receptor; Q96LB2; MRGX1-HEK293 calcium flux, Fluo-4, BAM8-22 antagonism; active compounds read low; B-score at 10 µM; 310,000 tested, 1.3% active; AID 588676;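 active = calcium-response B-score plate-corrected more than 3 library SD below zero, starting fluorescence within 5 deviations, no agonist response on first addition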;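 note: peak minus trough fluorescence over baseline after final BAM8-22 challenge near maximal dose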
MrgX1 allo act = human MrgX1 positive allosteric modulation, primary screen. Q96LB2. MrgX1-HEK293, Fluo-4 calcium flux, FDSS; active compounds read high. B-score at 10 µM. 310,000 tested, 0.63% active. AID 588675;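 active = plate-corrected calcium response at least 3 library SD above typical, normal starting fluorescence, not activating the receptor alone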;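 note: compound read alongside a low EC10 to EC30 dose of BAM8-22 agonist; peak minus trough fluorescence over baseline measured at the second addition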
RGS4 block = inhibitors of human RGS4; P49798; HEK293 M3R/RGS4 inducible, Fluo-4 calcium flux; active compounds read high; triggered by carbachol at its EC20; B-score at 10 µM; 310,000 tested, 0.45% active; AID 463165;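 active = B-score, a plate-corrected calcium signal, over three deviations above library mean, with baseline fluorescence within five deviations of library mean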;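 note: RGS4 expression induced by doxycycline in cells with stable M3 receptor; B-score is computed from the integrated fluorescence ratio over baseline after carbachol; higher B-score means a larger calcium signal and so more RGS4 inhibition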
Target sequence (P49798 whole entry, looked up): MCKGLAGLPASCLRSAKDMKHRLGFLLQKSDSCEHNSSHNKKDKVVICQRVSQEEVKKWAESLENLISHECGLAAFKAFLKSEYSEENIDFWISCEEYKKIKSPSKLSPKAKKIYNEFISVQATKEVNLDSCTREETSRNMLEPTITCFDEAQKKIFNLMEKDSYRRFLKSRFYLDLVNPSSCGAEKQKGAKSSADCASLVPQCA
RGS4 pot = potentiators or activators of RGS4. HEK293 M3R/inducible RGS4, carbachol calcium flux Fluo4; active compounds read low. B-score at 10 µM. 310,000 tested, 0.92% active;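 active = B-score of the integrated calcium signal more than 4 SD below the library mean, with starting fluorescence not abnormally high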;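 note: negative B-score means reduced calcium response which marks RGS4 activation or potentiation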
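Assay system: Inducible-RGS4 HEK293 cells carrying M3 receptor | Schedule: Compound preincubation 20 min at room temperature before agonist | Signal: Kinetic calcium fluorescence imaging with Fluo4-AM dye, 2 µM | Read-out basis: B score from integrated fluorescence ratio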
MrgX1 agonist = activates human MrgX1 receptor signaling | B-score at 10 µM | MrgX1-HEK293 cells, Fluo-4 calcium fluorescence, agonist mode; active compounds read high | 310,000 tested, 0.44% active | Q96LB2;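 active = calcium response B-score plate-corrected fluorescence ratio at least 3 library SD, with starting fluorescence B-score inside 5 SD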
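Assay system: stable human MrgX1 HEK293 cell line. Quantity: 15,000 cells per well. Schedule: cells plated overnight, dye loaded 0.5 h 37 °C, 0.5 h room temperature. Detection: Fluo-4 NW calcium-flux fluorescence, kinetic read. Read-out basis: peak-minus-minimum fluorescence over baseline, converted to B scores. Control set: positive and negative control wells on each plate.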
* = called active by the depositor; i = inactive; . = no result given.

SMILES	MrgX1 antagonist	MrgX1 allo act	RGS4 block	RGS4 pot	MrgX1 agonist
CN1/C(=C\C=Nc2ccc3ccccc3c2)C(C)(C)c2ccccc21	i	i	.	.	83.3*
CN(C)S(=O)(=O)c1ccc(C(=O)NCCN2C(=O)S/C(=C\c3cccnc3)C2=O)cc1	i	i	i	i	i
CC(C)N1CCc2c(sc(NC(=O)Cc3ccccc3)c2C(N)=O)C1	i	i	i	i	i
CCOC(=O)C1CCCN(C(=O)c2ccc(S(=O)(=O)N3CCCC3)cc2)C1 (configuration not stated)	i	i	i	i	i
OCCC1CN(Cc2nc3ccccc3s2)CCN1C1CCCCC1 (configuration not stated)	-5.24*	i	i	i	i
Cc1cc(/C=C2/NC(=O)NC2=O)c(C)n1-c1ccncc1	i	6.75*	i	i	i
CCNC(=S)Nc1ccc2c(c1)oc1ccccc12	i	i	i	i	i
Cc1cccc(NC2=NC(=S)N(c3cccc(C(=O)O)c3)C23CCCCC3)c1	i	i	i	i	i
O=C(Cc1cccs1)Nc1ccc(-c2nnn(CC(=O)N3CCOCC3)n2)cc1	-6.39*	i	i	i	i
COc1ccc(-c2csc(NC(=O)c3ccccc3Br)c2C(=O)O)cc1	i	i	i	i	i
COc1ccc(/C=N/Nc2nnc(Cc3ccccc3)c(=O)[nH]2)cc1	i	i	i	i	27.8*
COc1ccc(NC(=S)N2CCCC(c3nc4ccc(C)cc4[nH]3)C2)c(OC)c1 (configuration not stated)	i	i	i	i	i
O=C(CCC1CCN(Cc2ccccc2Cl)CC1)NC1CC1	i	i	i	i	i
Cc1ccc(O)c(N=Cc2cc(Cc3ccccc3)cc([N+](=O)[O-])c2O)c1	.	.	i	-7.2*	.
C=CC[N+]1(CC#Cc2ccccc2)CCCC1	i	i	i	i	i
Cc1cc(C)cc(-n2c(C)cc(/C=N/NC(=O)CSc3ncccn3)c2C)c1	i	i	i	-8.35*	i
COc1ccc(C[C@H](C)NC[C@@H](O)c2ccc(O)c(NC=O)c2)cc1	i	7.7*	i	i	i
Cc1ccc(-n2c(C)cc(C(=O)CSc3nnnn3C)c2C)cc1	i	i	i	i	i
O=C(Cc1ccccc1)Nc1ncccc1Cl	i	i	i	i	i
O=[N+]([O-])c1cccc(S(=O)(=O)NCCCn2ccnc2)c1	i	i	i	i	i
O=C(NC1CCS(=O)(=O)C1)c1cccs1 (configuration not stated)	i	i	i	i	i
Cc1onc(-c2ccccc2)c1C(=O)Nc1ncc([N+](=O)[O-])s1	-4.55*	i	i	i	i
COC(=O)CCC(=O)NNC(=O)c1ccc([N+](=O)[O-])cc1	i	i	i	i	i
Cc1cc(C)cc(NC(=O)CSc2nc(=O)n(CCCN3CCOCC3)c3c2CCCC3)c1	i	i	i	i	i
Cc1c(C(=O)N/N=C/c2ccoc2)cccc1[N+](=O)[O-]	i	i	i	i	i
CCCCC1(C)OC(=O)C(=Cc2ccc(N(C)C)cc2)C(=O)O1 (configuration not stated)	i	i	i	i	29.4*
O=c1c2ccccc2nnn1CSc1nnc(-c2cccc(S(=O)(=O)N3CCCCC3)c2)o1	i	i	i	-7.9*	i
Cc1ccc(S(=O)(=O)NC(C)C(=O)NC2CCCCCC2)cc1 (configuration not stated)	i	i	i	-7.24*	i
CCOc1cc(N2CCOCC2)c(OCC)cc1NC(=O)COC(=O)COc1ccc(C#N)cc1	-6.32*	i	i	i	i
COc1ccc(CCNC(=O)/C(C#N)=C2\N=C(NC(=O)c3ccco3)c3ccccc32)cc1	-4.66*	i	i	i	i
